# Screening data (PubChem BioAssay)
# KCNK3 inh – human KCNK3 channel inhibitors, primary screen, CHO cells, FluxOR thallium flux, B-score. 340,000 compounds, 0.84% hits. FluxOR fluorescence; hits give low values. B-score at 10 µM;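 active means B-score under library mean minus 4 SD, starting fluorescence ratio at most library mean plus 5 SD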;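 further: more negative B-score means stronger inhibition of thallium flux through KCNK3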
# KCNQ1 act – potentiators or activators of KCNQ1 channel, primary screen, cell-based, thallium flux, high-throughput; Potassium voltage-gated channel subfamily KQT member 1 (Homo sapiens), P51787; CHO-K1 KCNQ1, thallium flux FluxOR fluorescence; hits give high values; B-score at 10 µM; 310,000 compounds, 0.35% hits; AID 2648, 2010;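 active means fluorescence ratio B-score, a plate-corrected score, at least three library SD, with initial intensity B-score within 5 SD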
# Target sequence (P51787 whole entry, looked up): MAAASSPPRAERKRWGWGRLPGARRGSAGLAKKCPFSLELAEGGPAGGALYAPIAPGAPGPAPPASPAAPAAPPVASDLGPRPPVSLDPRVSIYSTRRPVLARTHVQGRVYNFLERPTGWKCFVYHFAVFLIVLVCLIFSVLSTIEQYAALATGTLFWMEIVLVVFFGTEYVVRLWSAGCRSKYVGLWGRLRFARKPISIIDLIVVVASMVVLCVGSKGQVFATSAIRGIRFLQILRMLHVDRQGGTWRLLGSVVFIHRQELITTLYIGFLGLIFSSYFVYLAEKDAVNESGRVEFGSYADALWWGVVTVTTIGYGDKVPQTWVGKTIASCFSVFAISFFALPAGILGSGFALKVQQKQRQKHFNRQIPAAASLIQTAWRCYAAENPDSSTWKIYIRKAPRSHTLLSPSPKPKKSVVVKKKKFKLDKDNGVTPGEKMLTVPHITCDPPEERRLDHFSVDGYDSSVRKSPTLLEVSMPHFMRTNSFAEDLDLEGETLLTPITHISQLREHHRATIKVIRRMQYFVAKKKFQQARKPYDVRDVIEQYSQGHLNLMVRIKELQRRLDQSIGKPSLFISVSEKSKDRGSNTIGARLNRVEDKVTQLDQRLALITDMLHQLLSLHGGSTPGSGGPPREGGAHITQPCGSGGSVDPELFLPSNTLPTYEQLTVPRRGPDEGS
#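 System: Stable KCNQ1 CHO-K1 line | Incubation: 90 min dye loading and 20 min compound exposure, both at room temperature | Measure: Ratio B score | Medium: Assay buffer for compound exposure, DMSO matched across wells | Compound dosing: Single-concentration screen | Probe or stimulus: K+/Tl+ depolarizing stimulus | Measured by: Kinetic FluxOR fluorescence, 10 s baseline plus 110 s post-stimulus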
# KCNQ1 inh – inhibitors of human KCNQ1 channel, primary screen, cell-based, thallium flux, high-throughput; CHO-K1 KCNQ1, FluxOR thallium flux fluorescence; hits give high values; AID 2642, 2010; B-score at 10 µM; 310,000 compounds, 1.3% hits;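 active means compounds whose thallium flux B-score, printed positive for inhibition, exceeds three library SD while starting fluorescence stays within three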;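 further: channel opened by potassium depolarization with thallium stimulus after 20 min compound exposure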
# hERG rescue – hERG rescue from dofetilide block, primary screen, cell-based, CHO-hERG, FluxOR thallium flux, dofetilide IC70. Voltage-gated inwardly rectifying potassium channel KCNH2 (Homo sapiens), Q12809. dofetilide IC70 present. activation (rescue from dofetilide block), less the hit threshold, % at 10 µM. 310,000 compounds, 0.51% hits;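 active means activation above the mean of controls blocked by dofetilide plus 5 SD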;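 further: thallium influx through hERG after potassium depolarization seen as dye fluorescence rise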
# KCNK9 block – KCNK9 potassium channel inhibitors, primary screen, HEK293 cells, thallium flux; 310,000 compounds, 1.2% hits; B-score at 10 µM; FluxOR thallium flux fluorescence; hits give low values; Potassium channel subfamily K member 9 (Homo sapiens), Q9NPC2; AID 488922, 2010;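 active means ratio B-score over 3 SD below the library mean, with starting fluorescence within 5 SD of its mean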;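 further: negative B-score means less thallium flux so channel inhibition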
# The depositor's hits bear a star; i = inactive; · = no result shown. An excerpt weighted towards active compounds, which were near 3.1% of everything screened.
SMILES,KCNK3 inh,KCNQ1 act,KCNQ1 inh,hERG rescue,KCNK9 block
Cc1ccc(/C=C/C(=O)N2CCc3ccccc3C2)cc1,i,i,i,-8,i
COc1ccc(NC(=O)CCCNC(=O)Cn2cnc3sc4c(c3c2=O)CCCC4)c(OC)c1,i,i,i,-14,i
CC(C)(C)OC(=O)NCCCCCc1nnc(SCC(N)=O)o1,i,i,i,4.6*,i
Cc1cccc(OCCC(=O)Nc2ccc(C)c(S(=O)(=O)N3CCOCC3)c2)c1,i,·,·,·,·
O=C(N/N=C/c1cccnc1)c1ccccc1Br,i,i,i,2,i
CCCCC(Nc1ncnc2ccccc12)C(=O)O (configuration not stated),i,16*,i,-10,i
C[C@@H]1CC=C[C@H]2[C@H]1C(=O)N(Cc1ccccc1)[C@H]2c1ccc(F)c(Br)c1,·,i,10*,-26,-19*
CCCCC(NC(=O)Cc1c(C)c2cc3c(-c4ccccc4)coc3c(C)c2oc1=O)C(=O)O (configuration not stated),i,i,i,-18,i
CC(C)OC(=O)c1c2nc3ccccc3nc2n2c1[nH]c(=O)c1ccccc12,·,81*,i,43*,i
Oc1oc(-c2cccc3ccccc23)nc1/C=N/c1nccs1,i,12*,i,19*,i
S=C(Nc1ccc(Cl)cc1)c1nc2ccccc2s1,i,29*,i,27*,i
Cc1ccc(-n2nc3ccc(N)cc3n2)c(C)c1,i,i,i,7.0*,i
Cc1ccccc1CC(=O)NC1CCN(Cc2ccccc2)CC1,i,i,i,8.2*,i
CC(NC(=O)Cn1nc(-c2ccccc2)c2ccccc2c1=O)c1ccccc1 (configuration not stated),i,i,i,-5,i
CC(=O)Nc1ccccc1OCc1cnc(Cl)s1,i,i,i,-20,i
Cc1cccc(NC(=O)C(C)OC(=O)c2ccccc2NS(=O)(=O)c2cc(C)c(C)c([N+](=O)[O-])c2)c1 (configuration not stated),i,i,9*,-13,i
CCN(C(=O)CSc1nc2cc(Cl)ccc2c(=O)n1CC(C)C)C1CCS(=O)(=O)C1 (configuration not stated),-11*,i,i,-14,i
COC(=O)c1c(-c2ccccc2)noc1C,i,i,i,5.8*,i
CC(O)Cc1cn([C@@H](CCCCN)C(=O)N2CCNCC2)nn1 (some centres not stated),i,19*,i,-7,i
COc1ccc(NC(=O)CCC(=O)c2cccs2)cc1Cl,i,i,i,-1,i
CCCN(c1ccccc1C(=O)O)S(=O)(=O)c1ccc2c(c1)n(C)c(=O)n2C,i,i,i,-3,i
Cc1cc(C)cc(-n2c(C)cc(/C=N\NC(=O)COc3cccc4cccnc34)c2C)c1,i,i,7*,-10,i
CNC(=O)c1ccccc1NC(=O)C1CC(=O)N(C(C)C)C1 (configuration not stated),i,i,i,-8,i
C[C@H](CO)N1C[C@H](C)[C@@H](CN(C)S(=O)(=O)c2ccc(F)cc2)Oc2c(NC(=O)CCC(F)(F)F)cccc2C1=O,i,·,·,·,·
CC[C@H]1C(Nc2ccccc2)C[C@@H]2CCN3C(=O)CC[C@H]1[C@H]23 (some centres not stated),i,·,·,·,·
O=c1c2cc(Cl)ccc2[nH]c(=S)n1Cc1ccco1,i,i,i,-14,i
CCOC(=O)C1=NN(C(=O)COc2ccccc2)C(O)(c2ccc(Cl)cc2)C1 (configuration not stated),i,i,i,-11,i
